In ChEMBL document CHEMBL3259611, “Suppression of inflammatory responses by handelin, a guaianolide dimer from Chrysanthemum boreale, via downregulation of NF-κB signaling and pro-inflammatory cytokine production” (J Nat Prod, 2014):
Activity calls are given as the source filed them. The rule behind the calls is not given here.

What was measured:
RAW264.7 [1] = assay: Antiinflammatory activity in mouse RAW264.7 cells assessed as inhibition of LPS-induced iNOS mRNA expression at 40 uM after 5 hrs by RT-PCR analysis relative to control; assay type: functional
Summary of the method: (§1)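 RAW 264.7 cells exposed to 1 μg/mL LPS with or without compound for 5 h. Total RNA was analysed by RT-PCR: 25−30 cycles with annealing at 55 °C. Products were separated on 2% agarose gel with SYBR-Safe staining. Experiments in triplicate.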

[2] = Cytotoxicity against mouse RAW264.7 cells assessed as cell survival at 20 uM after 4 hrs by MTT assay relative to control; assay type: cell-based; settings: read-out: Survival
Summary of the method: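 RAW 264.7 cells plated at 3 × 10^5 cells/mL in phenol red-free 10% FBS–DMEM, incubated 24 h, then treated with compound plus 1 μg/mL LPS for 20 h. After the Griess step, MTT was added (final 500 μg/mL) for 4 h at 37 °C. Formazan dissolved in DMSO, A570 read; survival taken relative to control; triplicate.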

RAW264.7 [3] = assay: Antiinflammatory activity in mouse RAW264.7 cells assessed as inhibition LPS-induced TNF-alpha protein expression after 4 hrs by Western blotting analysis; assay type: functional, cell-based
Summary of the method: (§2)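 RAW 264.7 cells stimulated with LPS (1 μg/mL) with or without compound for 4 h. Lysates were resolved by 6−15% SDS-PAGE and blotted to PVDF. Blocked in 5% milk/PBST, primary antibody overnight at 4 °C, secondary antibody 2 h, detected by ECL. Triplicate, representative of three experiments.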

[4] = target: Mitogen-activated protein kinase 1 and 3 (ERK2 and ERK1) (Mus musculus) (UniProt P63085+Q63844); assay: Inhibition LPS-induced ERK1/2 phosphorylation at Thr202/Tyr204 in mouse RAW264.7 cells at 10 uM administered 30 mins prior to LPS challenge measured after 30 mins by Western blotting analysis; assay type: cell-based
Mitogen-activated protein kinase 1 and 3 (ERK2 and ERK1) (Mus musculus), sequence (P63085 whole entry, looked up): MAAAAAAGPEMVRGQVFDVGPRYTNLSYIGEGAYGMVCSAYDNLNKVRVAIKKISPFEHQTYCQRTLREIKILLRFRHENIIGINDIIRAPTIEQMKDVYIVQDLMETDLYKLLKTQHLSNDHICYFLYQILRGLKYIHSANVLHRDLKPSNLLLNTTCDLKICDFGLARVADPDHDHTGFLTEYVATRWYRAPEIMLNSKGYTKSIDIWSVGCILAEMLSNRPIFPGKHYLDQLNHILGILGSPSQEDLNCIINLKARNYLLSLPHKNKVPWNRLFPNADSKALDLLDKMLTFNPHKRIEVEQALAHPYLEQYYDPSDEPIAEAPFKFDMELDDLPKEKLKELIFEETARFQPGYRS
Mitogen-activated protein kinase 1 and 3 (ERK2 and ERK1) (Mus musculus), sequence (Q63844 whole entry, looked up): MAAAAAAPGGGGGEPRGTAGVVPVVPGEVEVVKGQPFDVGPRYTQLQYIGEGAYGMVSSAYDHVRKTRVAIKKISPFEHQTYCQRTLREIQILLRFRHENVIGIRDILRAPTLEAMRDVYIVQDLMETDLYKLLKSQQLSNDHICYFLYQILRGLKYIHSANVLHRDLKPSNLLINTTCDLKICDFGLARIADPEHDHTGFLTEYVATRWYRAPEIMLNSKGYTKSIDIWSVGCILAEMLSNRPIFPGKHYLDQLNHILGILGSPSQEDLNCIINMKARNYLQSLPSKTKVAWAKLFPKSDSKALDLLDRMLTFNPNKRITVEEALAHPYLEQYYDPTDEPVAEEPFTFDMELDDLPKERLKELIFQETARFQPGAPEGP
Summary of the method: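 RAW 264.7 cells pretreated with compound for 30 min, then stimulated with LPS for 30 min. Protein extracts were Western blotted for phosphorylated ERK and JNK (SDS-PAGE, PVDF, ECL detection).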

Rattus norvegicus = assay: Antiinflammatory activity in rat paw edema model assessed as inhibition of carrageenan-induced COX2 protein expression in paw tissue at 20 mg/kg, po administered 30 mins prior to carrageenan challenge measured after 6 hrs by Western blotting analysis relative to vehicle-treated control; assay type: functional, organism-based; set-up: dose 20 mg/kg
Summary of the method: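 SD rats received compound orally in 0.5% CMC-Na 30 min before subplantar injection of 0.1 mL 1% carrageenan in saline. Paws were removed at 6 h, homogenized, and iNOS, COX-2 and IL-1β were assessed by Western blot. Triplicate, representative of three experiments.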

RAW264.7 [5] = assay: Antiinflammatory activity in mouse RAW264.7 cells assessed as inhibition of LPS-induced iNOS protein expression at 20 uM after 16 hrs by Western blotting analysis relative to control; assay type: functional
Summary of the method: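 RAW 264.7 cells given LPS (1 μg/mL) with or without compound for 16 h. Cell lysates were Western blotted for iNOS and COX-2 (6−15% SDS-PAGE, PVDF, ECL detection). Performed in triplicate.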

RAW264.7 [6] = assay: Antiinflammatory activity in mouse RAW264.7 cells assessed as inhibition of LPS-induced iNOS mRNA expression at 10 uM after 5 hrs by RT-PCR analysis relative to control; assay type: functional; summary of the method: as §1
RAW264.7 [7] = assay: Inhibition of LPS-induced NFkappaB transcriptional activity in mouse RAW264.7 cells assessed as […] at 20 uM after 30 mins by Western blotting analysis relative to control; assay type: cell-based
Summary of the method: (§3)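 Macrophages were exposed to compound for 30 min before LPS stimulation, with proteins extracted 30 min later. Nuclear extracts were prepared in Tris/KCl/NP-40 lysis buffer, then 420 mM NaCl buffer, and the cytosolic fraction was kept for IκB-α. Western blot on PVDF with ECL detection. Tests in triplicate; representative of three separate experiments.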

RAW264.7 [8] = assay: Inhibition of LPS-induced NFkappaB transcriptional activity in mouse RAW264.7 cells assessed as […] at 40 uM after 30 mins by Western blotting analysis relative to control; assay type: cell-based; summary of the method: as §3
[9] = target: T1, Nuclear factor NF-kappa-B p105 subunit (Mus musculus) (UniProt P25799); assay: Inhibition of LPS-induced NF-kappaB p50 binding to DNA in mouse RAW264.7 cells at 10 to 40 uM after 1.5 hrs by spectrophotometry in presence of wild type oligonucleotide; assay type: cell-based
T1 sequence (whole entry): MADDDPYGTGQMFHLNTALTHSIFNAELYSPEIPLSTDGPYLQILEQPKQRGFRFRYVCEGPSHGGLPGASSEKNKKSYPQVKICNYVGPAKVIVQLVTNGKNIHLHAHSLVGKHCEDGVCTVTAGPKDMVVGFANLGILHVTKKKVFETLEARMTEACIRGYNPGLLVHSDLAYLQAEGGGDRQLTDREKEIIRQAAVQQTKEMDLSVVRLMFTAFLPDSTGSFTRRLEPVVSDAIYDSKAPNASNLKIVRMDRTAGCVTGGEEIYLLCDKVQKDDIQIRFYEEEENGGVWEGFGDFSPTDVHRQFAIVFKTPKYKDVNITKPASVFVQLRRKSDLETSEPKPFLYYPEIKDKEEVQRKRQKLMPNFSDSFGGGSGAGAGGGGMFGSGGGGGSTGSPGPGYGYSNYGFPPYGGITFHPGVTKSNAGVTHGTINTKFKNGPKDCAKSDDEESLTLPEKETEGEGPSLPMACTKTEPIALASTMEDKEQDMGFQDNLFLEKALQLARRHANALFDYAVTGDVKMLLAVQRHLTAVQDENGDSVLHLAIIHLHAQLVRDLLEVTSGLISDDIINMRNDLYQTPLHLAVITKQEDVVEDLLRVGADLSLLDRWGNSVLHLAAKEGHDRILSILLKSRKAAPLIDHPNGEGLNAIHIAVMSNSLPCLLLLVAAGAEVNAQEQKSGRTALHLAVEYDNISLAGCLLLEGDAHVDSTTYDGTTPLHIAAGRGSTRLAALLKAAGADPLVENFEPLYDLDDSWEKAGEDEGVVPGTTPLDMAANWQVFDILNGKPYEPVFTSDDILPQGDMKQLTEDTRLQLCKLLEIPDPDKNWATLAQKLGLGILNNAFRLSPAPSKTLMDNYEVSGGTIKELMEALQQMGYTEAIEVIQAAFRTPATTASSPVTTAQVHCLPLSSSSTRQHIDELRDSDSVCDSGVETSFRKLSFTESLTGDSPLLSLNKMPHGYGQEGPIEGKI

RAW264.7 [10] = assay: Antiinflammatory activity in mouse RAW264.7 cells assessed as inhibition LPS-induced TNF-alpha protein expression at 40 uM after 4 hrs by Western blotting analysis relative to control; assay type: functional
RAW264.7 [11] = assay: Antiinflammatory activity in mouse RAW264.7 cells assessed as inhibition LPS-induced IL-1beta protein expression at 40 uM after 4 hrs by Western blotting analysis; assay type: functional; summary of the method: as §2

With C=C1C(=O)O[C@@H]2[C@@H]3[C@@]4(C=C[C@@]3(C)[C@]3(C4)C(=O)O[C@@H]4[C@H]5C(C)=CC[C@H]5[C@](C)(O)C[C@H](OC(C)=O)[C@H]43)[C@](C)(O)CC[C@@H]12 the “fold change (FC)” value (RAW264.7 [1]) was 0.58, the viability at 4 h, 20 µM [2] was over 80% and the inhibition (RAW264.7 [3]) was “Dose-dependent effect”. For the same compound, the fold change (FC) [4] was 0.76, the inhibition [4] was “Active” and the inhibition (Rattus norvegicus) was “Active”. For the same compound, the “fold change (FC)” value (RAW264.7 [5]) was 0.29, the “fold change (FC)” value (RAW264.7 [6]) was 0.74 and the fold change (FC) (RAW264.7 [7]) was 1.85. For the same compound, the fold change (FC) (RAW264.7 [8]) was 1.83, the inhibition [9] was “inactive” and the “fold change (FC)” value (RAW264.7 [10]) was 0.56. The “fold change (FC)” value (RAW264.7 [11]) was 0.65.
